The results in this text go back to PubChem BioAssay.

Active and inactive are the calls of the source.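 Rule for the calls, unless noted: active = viability at or under a set limit in both replicates, limit being median viability minus 3 SD (cut at about 48% in these data, passing the limit was not always enough); inconclusive = at or under the limit in just one replicate; inactive = at or above the limit in both replicates.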

In general, viability refers to a read-out of living cells in per cent, often relative to untreated cells. What is called inhibition is the change of the read-out against control, counted positive when it falls.

The nature of test [1]: Her2 expression decrease, cell viability multiplex – SKBR3 breast tumor cells, AlphaScreen, ATP viability, primary screen (AID 461;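 active = Her2 level under about 52% in both replicate screens, with viability over 70% of control, limit read from the data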;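 for Her2 level: lower value means less Her2 protein in the cells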;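 for viability: percent of carrier control wells set as 100% viability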). The note with it: SKBR3 Her2 protein level, 18-24 h, measured here: SKBR3 viability, ATP luminescence, at 10 µM. A general note: Bead proximity is the source of the signal in Alpha formats.
For test [2], the target named is Receptor tyrosine-protein kinase erbB-2 (Homo sapiens) (UniProt P04626). The description is as above. The note with it: 18-24 h, at 10 µM, stronger effect = lower value.
Sequence of Receptor tyrosine-protein kinase erbB-2 (Homo sapiens) (P04626 whole entry, looked up): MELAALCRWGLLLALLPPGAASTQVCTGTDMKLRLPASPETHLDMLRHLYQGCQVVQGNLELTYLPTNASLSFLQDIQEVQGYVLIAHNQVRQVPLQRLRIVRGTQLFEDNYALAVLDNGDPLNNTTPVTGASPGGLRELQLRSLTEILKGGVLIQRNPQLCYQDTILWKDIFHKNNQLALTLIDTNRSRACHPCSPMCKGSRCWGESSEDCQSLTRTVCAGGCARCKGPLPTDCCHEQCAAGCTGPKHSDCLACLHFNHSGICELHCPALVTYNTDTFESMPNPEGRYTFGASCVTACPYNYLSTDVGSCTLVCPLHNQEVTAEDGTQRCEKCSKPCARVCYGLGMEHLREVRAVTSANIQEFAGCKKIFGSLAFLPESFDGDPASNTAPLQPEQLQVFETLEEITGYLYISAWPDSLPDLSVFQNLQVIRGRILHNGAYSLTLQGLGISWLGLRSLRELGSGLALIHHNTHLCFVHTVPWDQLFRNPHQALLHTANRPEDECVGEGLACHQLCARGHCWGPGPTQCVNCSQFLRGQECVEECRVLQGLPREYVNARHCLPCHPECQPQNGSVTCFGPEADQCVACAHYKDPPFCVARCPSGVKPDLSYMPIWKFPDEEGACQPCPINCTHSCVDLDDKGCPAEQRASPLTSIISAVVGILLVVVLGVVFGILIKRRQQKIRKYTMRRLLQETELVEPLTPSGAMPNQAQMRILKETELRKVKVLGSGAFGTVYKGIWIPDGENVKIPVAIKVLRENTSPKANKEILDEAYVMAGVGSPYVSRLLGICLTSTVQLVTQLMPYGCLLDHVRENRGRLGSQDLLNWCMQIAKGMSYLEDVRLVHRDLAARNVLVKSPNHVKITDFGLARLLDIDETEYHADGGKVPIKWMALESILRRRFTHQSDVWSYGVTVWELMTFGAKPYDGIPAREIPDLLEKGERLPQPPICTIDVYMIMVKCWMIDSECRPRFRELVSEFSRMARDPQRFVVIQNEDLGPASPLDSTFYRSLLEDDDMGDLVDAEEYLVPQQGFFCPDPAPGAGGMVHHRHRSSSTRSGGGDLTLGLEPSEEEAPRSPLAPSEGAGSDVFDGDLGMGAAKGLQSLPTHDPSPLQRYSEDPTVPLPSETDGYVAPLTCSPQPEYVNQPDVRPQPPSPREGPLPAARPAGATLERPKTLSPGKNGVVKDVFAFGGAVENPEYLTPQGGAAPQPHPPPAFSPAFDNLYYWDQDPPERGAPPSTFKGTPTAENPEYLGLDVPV
The nature of test [3]: reduced viability of SK-BR-3 breast cancer cells – cell-based, 24 h, human, pilot screen (AID 572;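 active = viability at or below 10% of carrier control in both of two separate runs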;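 note: compound exposure lasted between 18 and 24 h rather than exactly 24 h; 100% = carrier-treated control wells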). The following applies: SK-BR-3 viability, CellTiter-Glo luminescence, at 10 µM, stronger effect = lower value.
A short description of test [4]: HUVEC growth inhibition – cell-based, human, primary screen (AID 575;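 active = viability at or below 30% in both replicate assays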;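 note: 100% = median of untreated cell wells with 0.1% DMSO on each plate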). The following applies: HUVEC proliferation, CellTiter-Glo luminescence, 72 h; at 10 µM; stronger effect = lower value. A digest of the protocol:
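Test system – primary HUVEC, no more than 12 passages · Dosing – one dose, 10 µM final, 0.1% DMSO · Times – 72 h treatment at 37 °C · Measured by – ATP-based CellTiter-Glo luminescent read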

A short description of test [5]: H69AR cell proliferation blockers – human, duplicate replicates, primary screen (AID 580).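 Note: 100% = mean luminescence of untreated wells and 0% = no signal.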 The note with it: H69AR lung tumor cells viability, ATP luminescence, 72 h; at 10 µM; stronger effect = lower value.
The nature of test [6]: MRP1 drug-resistance reversers in H69AR cells – cell-based, doxorubicin co-treatment, pilot screen (AID 601;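 active = viability loss from added drug above about 55%, and viability with drug at most 40%, in both replicates, limit read from the data, passing the limit was not always enough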). The note with it: CellTiter-Glo, 72 h, at 10 µM; for differential viability (reversal): stronger effect = higher value. (In general: In ATP-based viability assays light output follows the ATP content of the culture.)
Test [7] in a line: yeast transport mutant growth inhibition pilot in 384-well plates, post-Golgi transport modulator project (AID 636; in the data active = inhibition above about 31%). The note with it: absorbance 615 nm, about 18 h, stronger effect = higher value.
Test [8] is described as follows: growth suppression of yeast trafficking mutant, preliminary HTS, modulators of trafficking downstream of Golgi apparatus project, 1536-format plate, OD 615 nm (AID 637; in the data active = inhibition above about 30%). The following applies: yeast transport mutant growth, absorbance 615 nm, 18 h; stronger effect = higher value.
Setting [9] is: H69AR cells + 2 uM doxorubicin, measured here: viability with 2 uM doxorubicin, stronger effect = lower value.
[10] abbreviates: H69AR cells, compound alone cytotoxicity.

`CCOC(=O)c1c(N)sc(C(=O)N2CCOCC2)c1C`: the viability is 127% in test [1]; 127% (inactive) in test [3]; 103% (inactive) in test [4]; 98.9% (inactive) in test [5]; 97.6% in test [6] (setting [9]); 98.9% in test [6] (setting [10]). In test [2], the Her2 level is 115% (inactive). Moreover, the differential viability (reversal) in test [6] (H69AR cells + 2 uM doxorubicin) is 1.31% (inactive). Also, the values for the inhibition in test [7] and in test [8] were -7.07% (inactive) and -1.75% (inactive), respectively.

Take `C=CS(=O)(=O)c1ccc(Oc2ccc(S(=O)(=O)C=C)cc2)cc1`: the viability in test [1] was 243%; in test [3], 243% (inactive); in test [4], 97% (inactive); in test [5] it was 1.27% (active); in test [6] (setting [9]), 0.865%; in test [6] (setting [10]) it was 1.27%. In addition, in test [2], the Her2 level was 21% (active). Moreover, the differential viability (reversal) in test [6] (H69AR cells + 2 uM doxorubicin) is 0.405% (inactive). Besides, the inhibition in test [7] was -4.67% (inactive); in test [8] it was 1.77% (inactive).

On to `Nn1c(SCC(=O)NC2CCCCC2)nnc1C1CC1`, for which the viability is 102% in test [1]; 102% (inactive) in test [3]; 98.4% (inactive) in test [4]; 103% (inactive) in test [5]; 103% in test [6] (setting [9]); 103% in test [6] (setting [10]). Moreover, the Her2 level in test [2] is 111% (inactive). Further, the differential viability (reversal) in test [6] (H69AR cells + 2 uM doxorubicin) is 0.415% (inactive). Besides, the inhibition in test [7] was -0.52% (inactive); in test [8], 10.8% (inactive).

`CCOC(=O)c1[nH]c2ccccc2c1NC(=O)C(CC)CC`: the viability in test [1] is 98.5%; in test [3] it was 98.5% (inactive); in test [4] it was 80.8% (inactive); in test [5] it was 93.3% (inactive); in test [6] (setting [9]), 79.4%; in test [6] (setting [10]), 93.3%. Also, the Her2 level in test [2] was 99.5% (inactive). In test [6] (H69AR cells + 2 uM doxorubicin), the differential viability (reversal) was 13.9% (inactive). For the same compound, the figures for the inhibition in test [7] and in test [8] were -4.27% (inactive) and 5.5% (inactive), respectively.

For `Cc1ccc(-c2nc3ccccc3[nH]2)s1`, the viability in test [1] was 74%; in test [3], 74% (inactive); in test [4], 59.8% (inactive); in test [5] it was 58.8% (inactive); in test [6] (setting [9]) it was 54.5%; in test [6] (setting [10]), 58.8%. The Her2 level in test [2] was 95.5% (inactive). Besides, the differential viability (reversal) in test [6] (H69AR cells + 2 uM doxorubicin) was 4.25% (inactive). For the same compound, the inhibition in test [7] is 0.77% (inactive); in test [8] it was -9% (inactive).

On to `O=c1c2ccccc2nnn1CSc1nnc2sc3ccccc3n12`, for which the viability in test [1] is 95%; in test [3], 95% (inactive); in test [4], 92.8% (inactive); in test [5] it was 77.5% (inactive); in test [6] (setting [9]), 67.7%; in test [6] (setting [10]) it was 77.5%. In addition, the Her2 level in test [2] is 64% (inactive). The differential viability (reversal) in test [6] (H69AR cells + 2 uM doxorubicin) is 9.79% (inactive). For the same compound, the inhibition in test [7] is -9.04% (inactive); in test [8], -1.43% (inactive).

For `c1ccc(-c2cn3c4c(sc3n2)CCCC4)cc1`, the viability was 89% in test [1]; 89% (inactive) in test [3]; 46% (inactive) in test [4]; 39.9% (active) in test [5]; 65.2% in test [6] (setting [9]); 39.9% in test [6] (setting [10]). In test [2], the Her2 level was 76% (inactive). The differential viability (reversal) in test [6] (H69AR cells + 2 uM doxorubicin) is -25.4% (inactive). The inhibition in test [7] was -2.37% (inactive); in test [8], 1.27% (inactive).

On to `CCOc1ccc2[nH]c(=O)c(CN(CCOC)C(=O)N3CCOCC3)cc2c1`, for which the viability in test [1] is 97%; in test [3], 97% (inactive); in test [4] it was 102% (inactive); in test [5], 92.1% (inactive); in test [6] (setting [9]) it was 101%; in test [6] (setting [10]), 92.1%. Moreover, the Her2 level in test [2] is 90% (inactive). In test [6] (H69AR cells + 2 uM doxorubicin), the differential viability (reversal) is -8.59% (inactive). The figures for the inhibition in test [7] and in test [8] were -3.33% (inactive) and 4.59% (inactive), respectively.

For `CCC1C(=O)N=C(SCC(=O)Nc2cccc3ccccc23)NC1=O` (stereo not given), the viability is 112% in test [1]; 112% (inactive) in test [3]; 106% (inactive) in test [4]; 82.3% (inactive) in test [5]; 92.1% in test [6] (setting [9]); 82.3% in test [6] (setting [10]). For the same compound, the Her2 level in test [2] was 100% (inactive). For the same compound, the differential viability (reversal) in test [6] (H69AR cells + 2 uM doxorubicin) was -9.84% (inactive). The inhibition was -3.24% (inactive) in test [7] and 0.63% (inactive) in test [8].

In the case of `N#CCCNCC1(c2ccccc2)CCCC1`, the viability is 96% in test [1]; 96% (inactive) in test [3]; 106% (inactive) in test [4]; 102% (inactive) in test [5]; 89.4% in test [6] (setting [9]); 102% in test [6] (setting [10]). Besides, in test [2], the Her2 level was 94% (inactive). In test [6] (H69AR cells + 2 uM doxorubicin), the differential viability (reversal) was 12.9% (inactive). Also, the inhibition in test [7] is 2.97% (inactive); in test [8] it was -4.13% (inactive).

Regarding `COCCCn1c2nc3ccccc3nc2c2c(=O)n(-c3ccccc3OC)cnc21`, the viability in test [1] is 97.5%; in test [3] it was 97.5% (inactive); in test [4] it was 97.8% (inactive); in test [5], 73.7% (inactive); in test [6] (setting [9]) it was 67.5%; in test [6] (setting [10]) it was 73.7%. In test [2], the Her2 level was 100% (inactive). Also, the differential viability (reversal) in test [6] (H69AR cells + 2 uM doxorubicin) is 6.27% (inactive). In addition, the results for the inhibition in test [7] and in test [8] were -0.8% (inactive) and 4.75% (inactive), respectively.

As for `O=S(=O)(c1cccs1)N1CCN(C/C=C/c2ccccc2)CC1`, the viability was 101% in test [1]; 101% (inactive) in test [3]; 83.3% (inactive) in test [4]; 82.9% (inactive) in test [5]; 81.4% in test [6] (setting [9]); 82.9% in test [6] (setting [10]). The Her2 level in test [2] was 91.5% (inactive). In addition, the differential viability (reversal) in test [6] (H69AR cells + 2 uM doxorubicin) was 1.57% (inactive). For the same compound, the figures for the inhibition in test [7] and in test [8] were -3.73% (inactive) and 2.1% (inactive), respectively.

In the case of `COC(=O)n1c(=S)oc2cc(Cl)ccc21`, the viability in test [1] is 102%; in test [3], 102% (inactive); in test [4] it was 62.7% (inactive); in test [5], 93.6% (inactive); in test [6] (setting [9]) it was 89.6%; in test [6] (setting [10]), 93.6%. In addition, in test [2], the Her2 level was 102% (inactive). Also, the differential viability (reversal) in test [6] (H69AR cells + 2 uM doxorubicin) is 3.97% (inactive). Moreover, the inhibition in test [7] was 0.26% (inactive); in test [8] it was 25.6% (inactive).

Consider `COc1cc(Cl)c(C)cc1NC(=O)COC(=O)c1cnc(C)cn1`, for which the viability in test [1] is 108%; in test [3] it was 108% (inactive); in test [4], 95.1% (inactive); in test [5], 97% (inactive); in test [6] (setting [9]) it was 99.3%; in test [6] (setting [10]) it was 97%. In test [2], the Her2 level is 110% (inactive). Besides, the differential viability (reversal) in test [6] (H69AR cells + 2 uM doxorubicin) is -2.33% (inactive). In addition, the inhibition in test [7] is -4.25% (inactive); in test [8], -0.95% (inactive).

For the compound `CCOC(=O)c1sc(NC(=O)CNC(=O)Cn2cnc3sc(C)c(C)c3c2=O)nc1C`, the viability in test [1] was 94%; in test [3], 94% (inactive); in test [4], 93.4% (inactive); in test [5] it was 104% (inactive); in test [6] (setting [9]), 96.7%; in test [6] (setting [10]), 104%. Further, in test [2], the Her2 level was 88.5% (inactive). The differential viability (reversal) in test [6] (H69AR cells + 2 uM doxorubicin) was 7.01% (inactive). The inhibition in test [7] is 1.18% (inactive); in test [8] it was 2.26% (inactive).

As to `Cc1ccc(-c2cc(C(=O)Nc3cc(C)ccc3C)[nH]n2)c(O)c1`, the viability is 102% in test [1]; 102% (inactive) in test [3]; 109% (inactive) in test [4]; 92.4% (inactive) in test [5]; 89.6% in test [6] (setting [9]); 92.4% in test [6] (setting [10]). In addition, in test [2], the Her2 level was 88% (inactive). Also, the differential viability (reversal) in test [6] (H69AR cells + 2 uM doxorubicin) was 2.75% (inactive). The inhibition in test [7] is -3.16% (inactive); in test [8] it was -1.9% (inactive).
